The results in this text go back to ChEMBL document CHEMBL5120760, “Terpenoids and Meroterpenoids from Cultures of Two Grass-Associated Species of Amylosporus (Basidiomycota)” (J Nat Prod, 2022).

Assay [1] relates to Pseudomonas aeruginosa. As to the kind of experiment: Antibacterial activity against Pseudomonas aeruginosa PA 14 assessed as inhibition of bacterial growth incubated for overnight by serial dilution method. It is filed as functional, organism-based.
For assay [2], the system named is Schizosaccharomyces pombe. As to the kind of experiment: Antifungal activity against Schizosaccharomyces pombe DSM 70572 assessed as inhibition of fungal growth incubated for overnight by serial dilution method. In kind it is functional, organism-based.
Assay [3] relates to Wickerhamomyces anomalus. As to the kind of experiment: Antifungal activity against Pichia anomala DSM 6766 assessed as inhibition of fungal growth incubated for overnight by serial dilution method. It is filed as functional, organism-based.
For assay [4], the system named is Mucor hiemalis. As to the kind of experiment: Antifungal activity against Mucor hiemalis DSM 2656 assessed as inhibition of fungal growth incubated for overnight by serial dilution method. In kind it is functional.
The test system of assay [5] is Rhodotorula glutinis. As to the kind of experiment: Antifungal activity against Rhodotorula glutinis DSM 10134 assessed as inhibition of fungal growth incubated for overnight by serial dilution method. It is filed as functional, organism-based.
The test system of assay [6] is KB 3-1. As to the kind of experiment: Cytotoxicity against human KB 3-1 cells assessed as inhibition of cell proliferation incubated for 5 days by MTT assay. It is filed as functional, cell-based. Conditions: KB 3-1, 120 h. Summed up:
(§1)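 Colorimetric MTT tetrazolium assay, with epothilone B (1 mg/mL stock) as the positive control. IC50 was determined.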

Assay [7] relates to Bacillus subtilis. As to the kind of experiment: Antibacterial activity aginst Bacillus subtilis DSM 10 assessed as inhibition of bacterial growth incubated for overnight by serial dilution method. It is filed as functional.
For assay [8], the system named is Staphylococcus aureus. As to the kind of experiment: Antibacterial activity against Staphylococcus aureus DSM 346 assessed as inhibition of bacterial growth incubated for overnight by serial dilution method. In kind it is functional.
Assay [9] has as its system L929. As to the kind of experiment: Cytotoxicity against mouse L929 cells assessed as inhibition of cell proliferation incubated for 5 days by MTT assay. It is filed as functional, cell-based. The following applies: L929, 120 h. Summed up:
as §1
On the technique in general: Formazan colour is commonly taken as a measure of viable cells.

For assay [10], the system named is SK-OV-3. As to the kind of experiment: Cytotoxicity against human SK-OV-3 cells assessed as inhibition of cell proliferation incubated for 5 days by MTT assay. It is filed as functional, cell-based. The following applies: SK-OV-3, 120 h. A digest of the protocol:
as §1

Assay [11] concerns Escherichia coli. As to the kind of experiment: Antibacterial activity against Escherichia coli DSM 1116 assessed as inhibition of bacterial growth incubated for overnight by serial dilution method. It is filed as functional.
The test system of assay [12] is Micrococcus luteus. As to the kind of experiment: Antibacterial activity against Micrococcus luteus DSM 1790 assessed as inhibition of bacterial growth incubated for overnight by serial dilution method. In kind it is functional.
Assay [13] concerns Chromobacterium violaceum. As to the kind of experiment: Antibacterial activity against Chromobacterium violaceum DSM 30191 assessed as inhibition of bacterial growth incubated for overnight by serial dilution method. It is filed as functional.
Assay [14] deals with Mycolicibacterium smegmatis. As to the kind of experiment: Antibacterial activity against Mycobacterium smegmatis ATCC 700084 assessed as inhibition of bacterial growth incubated for overnight by serial dilution method. In kind it is functional.

In brackets after ≈: the same amount, converted by molar mass.

With GENTAMICIN, the minimal inhibitory concentration (MIC) (as a rule, the least concentration at which growth counts as inhibited) in assay [1] came to 0.4 µg/mL.

Take NYSTATIN: the MIC in assay [2] amounted to 16.7 µg/mL; in assay [3] it was 16.7 µg/mL; in assay [4], 16.7 µg/mL; in assay [5], 4.2 µg/mL.

With `CC(C)=CCC/C(C)=C/Cc1c(O)c(Cl)c(C)c(C=O)c1O`, the IC50 (usually the midpoint of a concentration-inhibition curve) is 7.7 µM in assay [6], 18 µM in assay [9] and 5.6 µM in [10]. Moreover, the MIC in [7] came out at 2.1 µg/mL (≈ 6.5 µM); in assay [8], 1.04 µg/mL (≈ 3.22 µM); in assay [4] it was 33.3 µg/mL (≈ 103 µM).

On to `CN(C)[C@@H]1C(=O)C(C(N)=O)=C(O)[C@@]2(O)C(=O)C3=C(O)c4c(O)cccc4[C@@](C)(O)[C@H]3[C@H](O)[C@@H]12`, for which the minimum inhibitory concentration (MIC) came to 3.33 µg/mL (≈ 7.23 µM) in [7]; 8.3 µg/mL (≈ 18 µM) in assay [11]; 0.4 µg/mL (≈ 0.869 µM) in [8]; 0.83 µg/mL (≈ 1.8 µM) in [12]; 1.7 µg/mL (≈ 3.69 µM) in [13].

For `CC(C)=CCc1c(C)c(C(=O)O)c(O)c(CC=C(C)C)c1O`, the IC50 stood at 42.7 µM in [6] and 59.2 µM in assay [9]. For the same molecule, the minimum inhibitory concentration (MIC) in assay [7], in assay [8] and in assay [4] was 66.7 µg/mL (≈ 219 µM) in each case.

For the molecule `CC(C)=CCc1c(C)cc(O)c(CC=C(C)C)c1O`, the half-inhibitory concentration (IC50) in assay [6] was determined as 57.7 µM; in assay [9], 53.8 µM. Besides, the MIC in assay [7], in assay [8] and in assay [4] was 33.3 µg/mL (≈ 128 µM) each time.

As to `CC(C)=CCC/C(C)=C/Cc1c(O)cc(C)c(C(=O)O)c1O`, the minimal inhibitory concentration (MIC) in [7] and in assay [8] was 66.7 µg/mL (≈ 219 µM) each time.

Turning to `NC[C@H]1O[C@H](O[C@H]2[C@H](O)[C@@H](O[C@H]3O[C@H](CO)[C@@H](O)[C@H](N)[C@H]3O)[C@H](N)C[C@@H]2N)[C@H](O)[C@@H](O)[C@@H]1O` [KANAMYCIN], the MIC in assay [14] was 1.7 µg/mL (≈ 3.51 µM).

`C/C(=C\c1csc(C)n1)[C@@H]1C[C@@H]2O[C@]2(C)CCC[C@H](C)[C@H](O)[C@@H](C)C(=O)C(C)(C)[C@@H](O)CC(=O)O1` [PATUPILONE]: the half-inhibitory concentration (IC50) in assay [6] is 6.9e-05 µM; in assay [9], 0.0014 µM.

In the case of `CC(C)=CCC/C(C)=C/Cc1c(O)cc(C)c(C=O)c1O`, the concentration for half-maximal inhibition (IC50) in [6] stood at 62.5 µM; in assay [9] it was 66 µM. The minimum inhibitory concentration (MIC) in assay [7] stood at 4.2 µg/mL (≈ 14.6 µM); in [8] it was 8.33 µg/mL (≈ 28.9 µM); in assay [12], 33.3 µg/mL (≈ 116 µM); in assay [4] it was 16.7 µg/mL (≈ 57.8 µM).
